Source: PubChem BioAssay AID651647 (Sanford-Burnham Center for Chemical Genomics, 2012)
Among all 360,000 compounds or so, about 220 (0.061%) were called active. Only a selection was taken, and actives are over-represented in it overall. Values without a mark were called inactive.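 The calls were made as follows: active = GFP/RFP ratio change of at least 30% with cell ATP level not reduced by more than half and red fluorescence within 50% of control; inactive = the rest, inconclusive results apart.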

target: Matrix metalloproteinase-14 (Homo sapiens) (UniProt P50281); assay: blockers of MT1-MMP proenzyme processing, primary screen, HT1080 RFP-PRO-GFP cells, GFP/RFP fluorescence (AID 651647); settings: overnight, at 20 µM, hits give high values, percent of plate control window, DMSO zero
Method in brief: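 Assay system: RFP-PRO-GFP reporter HT1080 cells; read-out basis: GFP/RFP fluorescence ratio; benchmarks: DMSO wells and RFP-L50D-GFP cells; doses: 20 µM single dose, 1% DMSO; schedule: overnight cell settling, then overnight compound exposure, 37 °C, 5% CO2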

| Compound | GFP/RFP ratio change |
| --- | --- |
| COc1ccc2c(c1)C=CC1(O2)N(CCO)c2ccccc2C1(C)C (stereo unspecified) | 52% (active) |
| CCc1ccnc(NS(=O)(=O)c2ccc3c(c2)OCCO3)c1 | 3.33% |
| Cc1cc(=O)oc2c1ccc1ccccc12 | 0.0995% |
| CNC(=O)c1[nH]cnc1C(=O)N[C@@H](CC(C)C)C(=O)OCc1ccccc1 | 3.79% |
| O=S(=O)(Nc1ncccn1)c1ccc(NS(=O)(=O)c2cccc(Cl)c2Cl)cc1 | -0.508% |
| O=P(O)(CP(=O)(c1ccccc1)c1ccccc1)c1ccccc1O | 2.61% |
| CC12CCC(C(=O)N(NC(=O)c3ccccc3O)C1=O)C2(C)C (stereo unspecified) | 2.09% |
| CC(=O)c1cccc(-c2cnc3c(NC=O)cc(-c4ccc(N5CCN(C)CC5)cc4)cn23)c1 | -9.51% |
| CC1(C)CN(Cc2cccnc2)C(=O)[C@H]1CC(=O)Nc1ccc(Br)cc1 | -0.506% |
| Nc1nc(SCc2cccc(Br)c2)n[nH]1 | 6.02% |
| CCN1CCN(c2c(Cl)cccc2NC(=O)c2ccc(Br)o2)CC1 | 6.59% |
| COc1cc(C2C(N3C(=O)c4ccccc4C3=O)C(=O)N2c2ccc(C)c(C)c2)cc(OC)c1OC (stereo unspecified) | 4.49% |
| Cc1[nH]c2ccccc2c1-c1ccc(Cl)nn1 | -0.969% |
| COCCCNC(=O)CN1C(=O)CSc2ccc(S(=O)(=O)N3CCOCC3)cc21 | -2.33% |
| O=C(COc1ncnc2c(Cl)cc(Cl)cc12)N1CCN(S(=O)(=O)c2ccccc2)CC1 | -1.19% |
| CN1CC(c2ccccc2)C2(COc3ccccc3C2=O)C12C(=O)Nc1ccccc12 (stereo unspecified) | -4.6% |
| CCN(CC)C(=O)Oc1ccc(Br)cc1C(=O)Nc1ccc(F)c(Cl)c1 | -4.63% |
| COc1ccc2oc(C(=O)N(CC(C)C)C3CCS(=O)(=O)C3)c(C)c2c1 (stereo unspecified) | 1.26% |
| O=P(O)(CP(=O)(c1ccccc1)c1ccccc1)c1ccccc1 | 35.4% (active) |
| CCCc1nc(-c2ccccc2O)n(-c2ccccc2)n1 | 1.17% |
| CC1(C(=O)NCc2ccc3c(c2)OCO3)CCN1CCc1ccccc1 (stereo unspecified) | 2.41% |
| Cc1ccc(C(=O)OCC(=O)Nc2ccc(Cl)cn2)cc1S(=O)(=O)N1CCOCC1 | 2.27% |

| Compound | GFP/RFP ratio change |
| --- | --- |
| C=CCn1nc(C(=O)OCC)cc1-c1sc(NC(=O)c2ccccc2)nc1C | -9.54% |
| CC(=O)c1c(O)cc2n(c1=O)-c1ccc(Cl)cc1C2(C)C | -5.09% |
| CC1(C)CC(=O)C(C2=NC(C)(C)Cc3ccccc32)=C(O)C1 | -1.97% |
| CN(C)c1ccc(C=NCCc2ccc(S(N)(=O)=O)cc2)cc1 | 3.81% |
| O=C(CSc1ccc(C(F)(F)F)cc1[N+](=O)[O-])NCCOc1ccccc1 | -0.0162% |
| CC1(C)CC(=O)C(N=Nc2ccc(S(=O)(=O)N3CCCCCC3)cc2)=C(O)C1 | 3.46% |
| O=c1[nH]snc1-c1c(Cl)cccc1Cl | -2.44% |
| Cc1ccccc1C(=O)O | -0.112% |
| C/C=N/N(c1ccccc1)c1ccccc1 | -0.385% |
| Cc1cccc(C)c1NC(=O)C1(C)c2cccc[n+]2CC(=O)N1Cc1cccs1 (stereo unspecified) | -3.13% |
| CCC1(C)N(O)C(C)(C)C(c2ccc(OC)cc2)=[N+]1[O-] (stereo unspecified) | 5.6% |
| CSc1ncccc1C(=O)N1CCCC(Nc2ccc(F)c(F)c2)C1 (stereo unspecified) | 0.99% |
| Cc1ccc(NC(=O)CSc2nnc(CNC(=O)c3ccccc3F)o2)cc1Cl | 3.87% |
| CS(=O)(=O)c1ccc2nnn(OCC(=O)Nc3cccc(C#N)c3)c2c1 | 0.844% |
| CN(CC(=O)Nc1ccccc1F)CC(=O)Nc1ccccc1Br | 7.11% |
| O=C(c1cccc(S(=O)(=O)N2CCCCCC2)c1)N1CCN(Cc2ccccc2)CC1 | -4.24% |
| O=S1(=O)CC(N2CCN(CCO)CC2)CN1C1CCCC1 (stereo unspecified) | -0.753% |
| CCC(=O)N1CCCC1(C)C(=O)Nc1ccc2c(c1)CCN2C(C)=O (stereo unspecified) | -0.545% |
| O=C(CSc1nnc(-c2ccoc2)o1)N1CCOCC1 | -1.67% |
| Cc1cc(OCc2ccc(C(=O)Nc3ccc(C(=O)O)cc3)o2)ccc1Cl | 1.24% |
| CCn1c(SCC(=O)NC2CC2)nnc1-c1ccncc1 | 1.37% |
| CN1c2ccc([N+](=O)[O-])cc2C(C)(C)C12C=Cc1cc(C(=O)O)ccc1O2 (stereo unspecified) | 0.611% |

| Compound | GFP/RFP ratio change |
| --- | --- |
| Nc1ccc(Nc2ccccc2)cc1 | 44% (active) |
| Cc1ccc(C(=O)Nc2nnc(C3=COCCO3)o2)cc1C | -0.926% |
| O=S1(=O)CCOC[C@H](Cc2ccccc2)N1Cc1ccccc1Br | -1.83% |
| CC(C)CC(O)C1CCN(C(=O)CCc2nnc(-c3ccc4c(c3)OCO4)o2)CC1 (stereo unspecified) | 1.69% |
| O=C(COC(=O)COc1ccccc1F)Nc1cccc(S(=O)(=O)N2CCCCC2)c1 | 4.15% |
| O=C(c1ccco1)N1CCN(C(=O)C2CC(c3ccc(F)cc3)=NO2)CC1 (stereo unspecified) | 1.83% |
| CCc1nonc1NC(=O)c1oc2ccc(Cl)cc2c1C | 3.45% |
| NS(=O)(=O)c1ccc(CCNC(=O)CCCn2c(SCC(=O)N3CCCC3)nc3ccsc3c2=O)cc1 | -1.21% |
| CCOC(=O)N1CCC(c2cc(=O)n(-c3ccccc3)[nH]2)CC1 | 9.16% |
| O=c1[nH]nc(SCCS(=O)(=O)c2ccc(F)cc2)n1-c1ccccc1C(F)(F)F | 1.01% |
| O=C(COC(=O)c1ccc(NS(=O)(=O)c2cccs2)cc1O)Nc1ccc(F)cc1 | 4.53% |
| CN(C)c1ccc(NC(=O)CN2C3CCCC2CC(NC(=O)c2ccccc2)C3)cc1 (stereo unspecified) | 6.85% |
| O=C(C1CCN(S(=O)(=O)Cc2ccccc2)CC1)N1CCCc2ccccc21 | -2.92% |
| CCCc1c(C(=O)N/N=C(\C)CCc2ccc(OC)cc2)nnn1-c1nonc1N | 0.35% |
| COc1ccc(C(=O)COC(=O)c2c(C)noc2C)cc1Cl | 0.327% |
| N/C(=N\c1nc2ccccc2o1)NC(=O)C(Cc1ccccc1)N1C(=O)c2ccccc2C1=O (stereo unspecified) | -6.5% |
| O=C(c1ccc(F)c(S(=O)(=O)N2CCOCC2)c1)N(CCc1ccccc1)Cc1ccccc1 | -8.33% |
| COCCNC(=O)COc1ccc(N(C)S(=O)(=O)c2ccc3ccccc3c2)cc1 | 0.935% |
| Cc1cc(C)c(C#N)c(SCS(=O)c2ccc(C(C)(C)C)cc2)n1 (stereo unspecified) | 3.13% |
| CCCC1NC(=S)NC(C)=C1C(C)=O (stereo unspecified) | 5.05% |
| CC(C)COC(=O)C1C2C=CC3(CN(C(C)c4ccc(Br)cc4)C(=O)C13)O2 (stereo unspecified) | 3.45% |
| O=c1ccc2c(-c3ccccc3S(=O)(=O)O)c3ccc(O)c(O)c3oc-2c1O | 49.3% (active) |
